How the values were obtained:
Canis familiaris [1] = assay: Inotropic activity determined by evaluating the maximum rate of rise in left ventricular pressure at a dose of 1000 ug/kg administered intravenously […]; assay type: functional, Canis lupus familiaris, Muscle tissue
In short: (§1)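 Mongrel dogs of either sex, 7–15 kg, anesthetized with sodium pentobarbital (30 mg/kg iv), open-chest, intubated and ventilated on room air. Compounds given intravenously. A femoral artery catheter with pressure transducer recorded SBP and DBP. dP/dtmax, right ventricular contractile force, cardiac output and heart rate were also recorded, as % change at each iv dose.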

Canis familiaris [2] = assay: Inotropic activity determined by evaluating the % change in Systolic Blood Pressure (SBP) at a dose of 300 ug/kg administered intravenously […]; assay type: functional, Canis lupus familiaris, Muscle tissue; in short: as §1
Canis familiaris [3] = assay: Inotropic activity determined by evaluating the % change in Diastolic Blood Pressure (DBP) at a dose of 1000 ug/kg administered intravenously […]; assay type: functional, Canis lupus familiaris; in short: as §1
Canis familiaris [4] = assay: Inotropic activity determined by evaluating the % change in Heart Rate (HR) at a dose of 1000 ug/kg administered intravenously […]; assay type: functional, Canis lupus familiaris; in short: as §1
Canis familiaris [5] = assay: Inotropic activity determined by evaluating the % change in Systolic Blood Pressure (SBP) at a dose of 1000 ug/kg administered intravenously […]; assay type: functional, Canis lupus familiaris, Muscle tissue; in short: as §1
Canis familiaris [6] = assay: Inotropic activity determined by evaluating the % change in Cardiac out put (CO)at a dose of 300 ug/kg administered intravenously […]; assay type: functional, Canis lupus familiaris; in short: as §1
Canis familiaris [7] = species on record: Canis familiaris; assay: Positive inotropic activity determined in the […](that produced 30% increase in dose- response curves [dP/dt(max)]); assay type: functional; details: Canis lupus familiaris
In short: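 In the anesthetized open-chest dog (mongrel, 7–15 kg, pentobarbital 30 mg/kg iv, ventilated on room air), compounds were given intravenously and LV dP/dtmax was recorded. The dose giving a 30% rise in dP/dtmax was read from the dose-response curves. Results are mean ± SEM (n = 3) or mean ± range (n = 2).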

Canis familiaris [8] = assay: Inotropic activity determined by evaluating the % change in Diastolic Blood Pressure (DBP) at a dose of 300 ug/kg administered intravenously […]; assay type: functional, Canis lupus familiaris; in short: as §1
Canis familiaris [9] = assay: Inotropic activity determined by evaluating the % change in Cardiac out put (CO)at a dose of 1000 ug/kg administered intravenously […]; assay type: functional, Canis lupus familiaris; in short: as §1
Canis familiaris [10] = species on record: Canis familiaris; assay: Positive inotropic in the isolated papillary muscle of the dog.; assay type: functional, Canis lupus familiaris
In short: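 Right ventricular anterior papillary muscle with septum, from mongrel dogs (7–12 kg, pentobarbital 30 mg/kg iv). It was perfused at about 100 mmHg via the septal artery with blood from a heparinized donor dog and paced at 120/min (1 ms pulses, about 1.5× threshold). Isometric tension was recorded. Saline solutions were injected intra-arterially, with amrinone as reference. ED15 (15% rise in developed tension) was taken from log dose-response curves. Results are mean ± SEM (n = 7) or mean ± range (n = 2).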

Canis familiaris [11] = assay: Inotropic activity determined by evaluating the % change in Heart Rate (HR) at a dose of 300 ug/kg administered intravenously […]; assay type: functional, Canis lupus familiaris, Muscle tissue; in short: as §1
Canis familiaris [12] = assay: Inotropic activity determined by evaluating the % change in contractile force (CF) of right ventricle at a dose of 300 ug/kg administered intravenously […]; assay type: functional, Canis lupus familiaris, Heart right ventricle; in short: as §1
Canis familiaris [13] = assay: Inotropic activity determined by evaluating the % change in contractile force (CF) of right ventricle at a dose of 1000 ug/kg administered intravenously […]; assay type: functional, Canis lupus familiaris, Heart right ventricle; in short: as §1
Canis familiaris [14] = assay: Inotropic activity determined by evaluating the maximum rate of rise in left ventricular pressure at a dose of 300 ug/kg administered intravenously […]; assay type: functional, Canis lupus familiaris, Muscle tissue; in short: as §1
Canis familiaris [15] = assay: Inotropic activity determined by evaluating the % change in Heart Rate (HR) at a dose of 3 ug/kg administered intravenously […]; assay type: functional, Canis lupus familiaris; in short: as §1
Canis familiaris [16] = assay: Inotropic activity determined by evaluating the % change in Diastolic Blood Pressure (DBP) at a dose of 10 ug/kg administered intravenously […]; assay type: functional, Canis lupus familiaris; in short: as §1
Canis familiaris [17] = assay: Inotropic activity determined by evaluating the % change in Heart Rate (HR) at a dose of 30 ug/kg administered intravenously […]; assay type: functional, Canis lupus familiaris; in short: as §1
Canis familiaris [18] = assay: Inotropic activity determined by evaluating the % change in Systolic Blood Pressure (SBP) at a dose of 30 ug/kg administered intravenously […]; assay type: functional, Canis lupus familiaris, Muscle tissue; in short: as §1
Canis familiaris [19] = assay: Inotropic activity determined by evaluating the % change in contractile force (CF) of right ventricle at a dose of 3 ug/kg administered intravenously […]; assay type: functional, Canis lupus familiaris, Heart right ventricle; in short: as §1
Canis familiaris [20] = assay: Inotropic activity determined by evaluating the % change in contractile force (CF) of right ventricle at a dose of 30 ug/kg administered intravenously […]; assay type: functional, Canis lupus familiaris, Heart right ventricle; in short: as §1
Canis familiaris [21] = assay: Inotropic activity determined by evaluating the maximum rate of rise in left ventricular pressure at a dose of 30 ug/kg administered intravenously […]; assay type: functional, Canis lupus familiaris, Muscle tissue; in short: as §1
Canis familiaris [22] = assay: Inotropic activity determined by evaluating the % change in Systolic Blood Pressure (SBP) at a dose of 3 ug/kg administered intravenously […]; assay type: functional, Canis lupus familiaris, Muscle tissue; in short: as §1
Canis familiaris [23] = assay: Inotropic activity determined by evaluating the % change in Cardiac out put (CO)at a dose of 10 ug/kg administered intravenously […]; assay type: functional, Canis lupus familiaris; in short: as §1
Canis familiaris [24] = assay: Inotropic activity determined by evaluating the % change in Diastolic Blood Pressure (DBP) at a dose of 30 ug/kg administered intravenously […]; assay type: functional, Canis lupus familiaris; in short: as §1
Canis familiaris [25] = assay: Inotropic activity determined by evaluating the % change in Cardiac out put (CO)at a dose of 3 ug/kg administered intravenously […]; assay type: functional, Canis lupus familiaris; in short: as §1
Canis familiaris [26] = assay: Inotropic activity determined by evaluating the % change in Heart Rate (HR) at a dose of 10 ug/kg administered intravenously […]; assay type: functional, Canis lupus familiaris; in short: as §1
Canis familiaris [27] = assay: Inotropic activity determined by evaluating the maximum rate of rise in left ventricular pressure at a dose of 10 ug/kg administered intravenously […]; assay type: functional, Canis lupus familiaris, Muscle tissue; in short: as §1
Canis familiaris [28] = assay: Inotropic activity determined by evaluating the % change in Cardiac out put (CO)at a dose of 30 ug/kg administered intravenously […]; assay type: functional, Canis lupus familiaris; in short: as §1
Canis familiaris [29] = assay: Inotropic activity determined by evaluating the maximum rate of rise in left ventricular pressure at a dose of 3 ug/kg administered intravenously […]; assay type: functional, Canis lupus familiaris, Muscle tissue; in short: as §1
Canis familiaris [30] = assay: Inotropic activity determined by evaluating the % change in Diastolic Blood Pressure (DBP) at a dose of 3 ug/kg administered intravenously […]; assay type: functional, Canis lupus familiaris; in short: as §1
Canis familiaris [31] = assay: Inotropic activity determined by evaluating the % change in Systolic Blood Pressure (SBP) at a dose of 10 ug/kg administered intravenously […]; assay type: functional, Canis lupus familiaris; in short: as §1
Canis familiaris [32] = assay: Inotropic activity determined by evaluating the % change in contractile force (CF) of right ventricle at a dose of 10 ug/kg administered intravenously […]; assay type: functional, Canis lupus familiaris, Heart right ventricle; in short: as §1
Canis familiaris [33] = assay: Inotropic activity determined by evaluating the % change in contractile force (CF) of right ventricle at a dose of 100 ug/kg administered intravenously […]; assay type: functional, Canis lupus familiaris, Heart right ventricle; in short: as §1
Canis familiaris [34] = assay: Inotropic activity determined by evaluating the maximum rate of rise in left ventricular pressure at a dose of 100 ug/kg administered intravenously […]; assay type: functional, Canis lupus familiaris, Muscle tissue; in short: as §1
Canis familiaris [35] = assay: Inotropic activity determined by evaluating the % change in Diastolic Blood Pressure (DBP) at a dose of 100 ug/kg administered intravenously […]; assay type: functional, Canis lupus familiaris; in short: as §1
Canis familiaris [36] = assay: Inotropic activity determined by evaluating the % change in Systolic Blood Pressure (SBP) at a dose of 100 ug/kg administered intravenously […]; assay type: functional, Canis lupus familiaris, Muscle tissue; in short: as §1
Canis familiaris [37] = assay: Inotropic activity determined by evaluating the % change in Cardiac out put (CO)at a dose of 100 ug/kg administered intravenously […]; assay type: functional, Canis lupus familiaris; in short: as §1
Canis familiaris [38] = assay: Inotropic activity determined by evaluating the % change in Heart Rate (HR) at a dose of 100 ug/kg administered intravenously […]; assay type: functional, Canis lupus familiaris; in short: as §1

| Structure (SMILES) | dP/dt (Canis familiaris [1]) [%] | Change of SBP (Canis familiaris [2]) [%] | Change of DBP (Canis familiaris [3]) [%] | Change of HR (Canis familiaris [4]) [%] | Change of SBP (Canis familiaris [5]) [%] | Change of CO (Canis familiaris [6]) [%] | ED30 (Canis familiaris [7]) [mg/kg] | Change of DBP (Canis familiaris [8]) [%] | Change of CO (Canis familiaris [9]) [%] | ED15 (Canis familiaris [10]) [µg] | Change of HR (Canis familiaris [11]) [%] | Change of CF (Canis familiaris [12]) [%] | Change of CF (Canis familiaris [13]) [%] | dP/dt (Canis familiaris [14]) [%] | Change of DBP (Canis familiaris [16]) [%] | Change of HR (Canis familiaris [17]) [%] | Change of SBP (Canis familiaris [18]) [%] | Change of CF (Canis familiaris [20]) [%] | dP/dt (Canis familiaris [21]) [%] | Change of CO (Canis familiaris [23]) [%] | other results |
| --- | --- | --- | --- | --- | --- | --- | --- | --- | --- | --- | --- | --- | --- | --- | --- | --- | --- | --- | --- | --- | --- |
| CCc1cc(O)nnc1-c1ccc(Nc2ccncc2)cc1.Cl | -0.9 | 0.4 | -9.3 | -2.9 | -5 | 3.9 | > 1 | -0.9 | 8.6 | >300 | -0.1 | 2.8 | 4.2 | 1 |  |  |  |  |  |  |  |
| Cl.O=C1CCC(c2ccc(Nc3ccncc3)cc2)=NN1 |  |  |  |  |  |  | 0.0085 |  |  | 4.1 |  |  |  |  | -22 | 17.4 | -24.9 | 78.9 | 69.1 | 17.2 | Change of HR (Canis familiaris [15]): 5.8%; Change of CF (Canis familiaris [19]): 34.4%; Change of SBP (Canis familiaris [22]): -7.9%; Change of DBP (Canis familiaris [24]): -32.9%; Change of CO (Canis familiaris [25]): 12.6%; Change of HR (Canis familiaris [26]): 9.9%; dP/dt (Canis familiaris [27]): 37.3%; Change of CO (Canis familiaris [28]): 27.7%; dP/dt (Canis familiaris [29]): 20.9%; Change of DBP (Canis familiaris [30]): -10.9%; Change of SBP (Canis familiaris [31]): -16.1%; Change of CF (Canis familiaris [32]): 56.4% |
| Cl.Oc1ccc(-c2ccc(Nc3ccncc3)cc2)nn1 |  |  |  |  |  |  | 0.022 |  |  | 50 |  |  |  |  | -7.5 | 2.4 | -11.9 | 19.9 | 39.6 | 1.6 | Change of CF (Canis familiaris [33]): 33.7%; dP/dt (Canis familiaris [34]): 57.1%; Change of DBP (Canis familiaris [35]): -27.6%; Change of DBP (Canis familiaris [24]): -20%; Change of HR (Canis familiaris [26]): 1.3%; dP/dt (Canis familiaris [27]): 20.2%; Change of CO (Canis familiaris [28]): 5.4%; Change of SBP (Canis familiaris [36]): -22.3%; Change of CO (Canis familiaris [37]): 7.7%; Change of SBP (Canis familiaris [31]): -3.6%; Change of HR (Canis familiaris [38]): 4.2%; Change of CF (Canis familiaris [32]): 11% |
| Nc1cc(-c2ccncc2)c[nH]c1=O [INAMRINONE] | 54.8 | -2.7 | -14.1 | 8.1 | -5.5 | 15.6 | 0.472 | -4.1 | 36.5 | 200 | 3.8 | 22.4 | 79.7 | 22.3 |  |  |  |  |  |  | Change of CF (Canis familiaris [33]): 6.5%; dP/dt (Canis familiaris [34]): 6.7%; Change of DBP (Canis familiaris [35]): -4.7%; Change of SBP (Canis familiaris [36]): -5%; Change of CO (Canis familiaris [37]): 1.9%; Change of HR (Canis familiaris [38]): 1.2% |

From ChEMBL document CHEMBL1123853, “A novel class of cardiotonics. Synthesis and pharmacological properties of [4-(substituted-amino)phenyl]pyridazinones and related derivatives” (1987)
